Measured values gathered from unrelated publications.
Each line is one published result; the experiments were not run side by side.
Target: Receptor tyrosine-protein kinase erbB-4 (ERBB4, Homo sapiens, UniProt Q15303)

SMILES | effect on | action | method | tested at | measurement | value
C=CC(=O)Nc1cc(Nc2nccc(Nc3cc(Cl)c(F)cc3C(C)(C)O)n2)c(OC)cc1N1CC[C@@H](N(C)C)C1 | enzyme activity | inhibitor |  | 1 µM | inhibition | 88%
O=C(Nc1nccs1)C(c1cc(F)ccc1O)N1Cc2ccccc2C1=O (stereo not shown) | enzyme activity | inhibitor |  | 1 µM | inhibition | 16%
O=C1NC(=O)c2cc(Nc3ccc(F)cc3)c(Nc3ccc(F)cc3)cc21 | cell-free assay |  |  | 0.5 µM | remaining signal | 99.4%
CC/C(=N\NC(=O)NCc1cccc(O)c1)c1ccc(O)c(C)c1O | enzyme activity | inhibitor |  | 0.1 µM | inhibition | 9.9%
CC(C)(C)c1nc(-c2cccc(NS(=O)(=O)c3c(F)cccc3F)c2F)c(-c2ccnc(N)n2)s1 | enzyme activity | inhibitor | radiometric | 1 µM | remaining activity | 91%
CC(=O)c1c(NS(C)(=O)=O)c2cc(-c3ccc(Cl)cc3)c(-c3ccc(Cl)cc3Cl)nc2n(C)c1=O | cell-free assay |  | competition with immobilised ligand | 1 µM | remaining binding | 100%
Cn1c(=O)n(-c2ccc(C(C)(C)C#N)cc2)c2c3cc(-c4cnc5ccccc5c4)ccc3ncc21 | enzyme activity | inhibitor |  | 10 µM | remaining activity | 117%
Cc1cnc(NC2CCOCC2)nc1-n1cnc(C(=O)NC(CN)c2cc(F)cc(Cl)c2)c1 (stereo not shown) | enzyme activity | inhibitor | radiometric | 1 µM | remaining activity | 108%
NS(=O)(=O)c1cc(NC(=O)C2(c3ccccc3Cl)CC2)ccc1Oc1cccc(Cl)c1 | cell-free assay |  | competition with immobilised ligand | 1 µM | remaining binding | 75%
Cc1ccc(NC(=O)c2ccc(C)c(C(F)(F)F)c2)cc1C#Cc1nn(C2CCC(O)CC2)c2ncnc(N)c12 (stereo not shown) | cell-free assay |  |  | 10 µM | remaining signal | -3%
CN(C(=O)c1ccccc1)c1cc(N(C)c2ccc3c(c2)CCc2ccc(C(=O)NCCN4CCOCC4)cc2C3=O)ccc1F | cell-free assay |  | competition with immobilised ligand | 1 µM | remaining binding | 90%
COc1cc2nccc(Oc3ccc(NC(=O)c4c5n(n(-c6ccc(F)cc6)c4=O)CCCC5)cc3)c2cc1OC | enzyme activity | inhibitor |  | 0.1 µM | inhibition | -17%
O=C1Nc2ccc(Cl)cc2C1=Cc1cc(Cl)c(O)c(Cl)c1 | cell-free assay |  |  | 0.5 µM | remaining signal | 94.2%
Cc1ccc(Nc2nccc(N(C)c3ccc4c(C)n(C)nc4c3)n2)cc1S(N)(=O)=O | enzyme activity | inhibitor |  | 0.3 µM | inhibition | -9%
CN(C)C(=O)Cn1cc(-c2nc([C@@](C)(c3ccc(-c4cnc(N)nc4)cc3)C3CC3)no2)cn1 | cell-free assay |  | competition with immobilised ligand | 1 µM | remaining binding | 100%
COc1cc(/C=C/C(=O)CC(=O)/C=C/c2ccc(O)c(OC)c2)ccc1O | enzyme activity | inhibitor |  | 1 µM | activity vs control | 71%
CO[C@@H](C)c1c(Nc2ccc([C@H](N(C)C(=O)C3CCS(=O)(=O)CC3)C(F)(F)F)cc2)cnc2cc(Cl)nn12 | cell-free assay |  | competition with immobilised ligand | 1 µM | remaining binding | 84%
COc1cc2ncnc(Nc3ccc(Oc4ccccc4)cc3C)c2cc1OC | enzyme activity | inhibitor |  | 1 µM | inhibition | 98%
CCCOc1ccc(OC)c(F)c1C(=O)c1ccc(C(=O)N[C@@H]2CNC[C@H]2NC(=O)c2ccc3[nH]ncc3c2)cc1 | enzyme activity | inhibitor |  | 10 µM | remaining activity | 92%
O=C(Nc1cccnn1)N1CCC(=Cc2cccc(Oc3ccc(C(F)(F)F)cn3)c2)CC1 | cell-free assay |  | competition with immobilised ligand | 1 µM | remaining binding | 100%
CS(=O)(=O)CCNCc1ccc(-c2ccc3ncnc(Nc4ccc(OCc5cccc(F)c5)c(Cl)c4)c3c2)o1 | cell-free assay |  |  | 0.5 µM | remaining signal | 11.2%
Cc1sc(C(=O)NC2COC2)cc1-n1cc(NC(=O)Nc2c(F)cccc2Cl)cn1 | enzyme activity | inhibitor |  | 10 µM | remaining activity | 95%
Cc1cc(NC(=O)c2cccc3cc(-c4cccc5[nH]nc(N)c45)ccc23)ccc1F | enzyme activity | inhibitor |  | 0.1 µM | activity vs control | 102%
COc1cc(Nc2cnc(C#N)c(O[C@H](C)CN(C)C)n2)ncc1-c1cnn(C)c1 | enzyme activity | inhibitor | radiometric | 10 µM | remaining activity | 94%
CN(C)c1ncnc(-c2ccc3nc(Nc4cc(CN5CCN(C(=O)CC(F)(F)F)CC5)ccn4)[nH]c3c2)c1Cl | cell-free assay |  | competition with immobilised ligand | 1 µM | remaining binding | 99%
CCN(CC)CCNC(=O)c1c(C)[nH]c(/C=C2\C(=O)Nc3ccc(F)cc32)c1C | cell-free assay |  |  | 0.5 µM | remaining signal | 94.8%
CNCc1ccccc1-c1csc([C@H](C)Nc2nc(C)nc3cc(OC)c(OC)cc23)c1 | cell-free assay |  | competition with immobilised ligand | 1 µM | remaining binding | 100%
O=C(CSc1nc2nccnc2c(=O)n1CCc1ccccc1)Nc1nccs1 | enzyme activity | inhibitor |  | 10 µM | inhibition | -4%
